Tests used:
[1] = Octanol/phosphate buffer partition coefficient, LogD of compound at pH 7.4 mixed for 1 hr using benchtop-rotator followed by further incubation for 1 hr by ESI-LC-MS/MS analysis; assay type: physicochemical
Autotaxin [2] = biological target: T1, Autotaxin (Homo sapiens, UniProt Q13822); assay: Inhibition of recombinant human ATX assessed as reduction in choline release using LPC(16:0) as substrate incubated for 15 hrs
Procedure, shortened: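 Recombinant human ATX with 16:0 LPC as substrate. Single-point inhibition was tested at 30 μM, and IC50 values were determined.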

[3] = Protein binding in human plasma measured after 4 hrs by LC-MS/MS analysis; assay type: ADME, cell-free; settings: read-out: PPB (converted)
[4] = Half life in Beagle dog at 0.3 mg/kg, iv administered as single dose by LC-MS/MS analysis; assay type: ADME, organism-based, Canis lupus familiaris; settings: in vivo
[5] = Volume of distribution at steady state in Beagle dog at 0.3 mg/kg, iv administered as single dose by LC-MS/MS analysis; assay type: ADME, organism-based, Canis lupus familiaris; settings: in vivo, read-out: Vdss
[6] = Clearance in Beagle dog at 0.3 mg/kg, iv administered as single dose by LC-MS/MS analysis; assay type: ADME, organism-based, Canis lupus familiaris; settings: in vivo
[7] = Volume of distribution at steady state in Sprague-Dawley rat at 0.3 mg/kg, iv administered as single dose by LC-MS/MS analysis; assay type: ADME, organism-based; settings: in vivo, read-out: Vdss
MDA-MB-231 [8] = assay: Antitumor activity against human MDA-MB-231 cells xenografted in SCID mouse assessed as tumor growth inhibition at 100 mg/kg, po administered twice daily for 32 days and […] relative to control; assay type: functional; settings: MDA-MB-231, po, read-out: TGI
Procedure, shortened: (§1)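 MDA-MB-231 human breast tumour-bearing mice dosed orally at 30 or 100 mg/kg twice daily for 32 days. Where combined, paclitaxel was given at 20 mg/kg ip three times weekly for 5 weeks. Tumour volume was followed and reported at day 32. Tumour growth inhibition was taken from median tumour volume versus vehicle. Groups of n = 8–9 were compared by Student t test.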

Autotaxin [9] = biological target: T1, Autotaxin; assay: Inhibition of LysoPLD activity of ATX in human plasma assessed as reduction in choline release using LPC(16:0) as substrate incubated for 15 hrs; assay type: cell-free
Procedure, shortened: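 LysoPLD activity in human plasma with 16:0 LPC as substrate; IC50 determined.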

[10] = Oral bioavailability in cynomolgus monkey at 1 mg/kg administered as single dose by LC-MS/MS analysis; assay type: ADME, organism-based, Macaca fascicularis; settings: in vivo
MDA-MB-231 [11] = assay: (§2) Potentiation of paclitaxel-induced antitumor activity against human MDA-MB-231 cells xenografted in SCID mouse assessed as tumor growth inhibition at 100 mg/kg, po administered twice daily for 32 days in combination with paclitaxel at 20 mg/kg, ip three times weekly for 5 weeks and […] (reference value: 81.5%); assay type: functional; procedure, shortened: as §1
[12] = Volume of distribution at steady state in cynomolgus monkey at 0.3 mg/kg, iv administered as single dose by LC-MS/MS analysis; assay type: ADME, organism-based, Macaca fascicularis; settings: in vivo, read-out: Vdss
Autotaxin [13] = biological target: T1, Autotaxin; assay: In vivo inhibition of lysoPLD activity of ATX in SCID mouse plasma xenografted with human MDA-MB-231 cells at 100 mg/kg, po administered twice daily for 32 days in combination with paclitaxel at 20 mg/kg, ip three times weekly for 5 weeks and measured at 18 hrs post-last dose relative to control; assay type: functional, organism-based
[14] = AUC in Sprague-Dawley rat at 0.5 mg/kg, po administered as single cassette dosing by LC-MS/MS analysis; assay type: ADME, organism-based; settings: in vivo
Procedure, shortened: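 Rat cassette dosing, 0.5 mg/kg oral; plasma AUC reported.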

[15] = Oral bioavailability in Sprague-Dawley rat at […] administered as single dose by LC-MS/MS analysis; assay type: ADME, organism-based; settings: in vivo
Procedure, shortened: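 Single-dose rat PK, 1 mg/kg iv and 3 mg/kg po, n = 3. Plasma clearance was taken from the iv dose. Bioavailability was calculated from the iv and oral doses.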

[16] = Oral bioavailability in Beagle dog at 1 mg/kg administered as single dose by LC-MS/MS analysis; assay type: ADME, organism-based, Canis lupus familiaris; settings: in vivo
[17] = Clearance in Sprague-Dawley rat at 0.3 mg/kg, iv administered as single dose by LC-MS/MS analysis; assay type: ADME, organism-based; settings: in vivo
[18] = Half life in SCID mouse at 1 mg/kg, po administered as single dose by LC-MS/MS analysis; assay type: ADME, organism-based; settings: in vivo
[19] = Half life in Beagle dog at 1 mg/kg, po administered as single dose by LC-MS/MS analysis; assay type: ADME, organism-based, Canis lupus familiaris; settings: in vivo
Autotaxin [20] = biological target: T1, Autotaxin; assay: In vivo inhibition of lysoPLD activity of ATX in SCID mouse plasma xenografted with human MDA-MB-231 cells at 30 mg/kg, po administered twice daily for 32 days in combination with paclitaxel at 20 mg/kg, ip three times weekly for 5 weeks and measured at 18 hrs post-last dose relative to control; assay type: functional, organism-based
[21] = Cmax in cynomolgus monkey at 1 mg/kg, po administered as single dose by LC-MS/MS analysis; assay type: ADME, organism-based, Macaca fascicularis; set-up: dose 1 mg/kg, route oral; settings: in vivo
[22] = Half life in Sprague-Dawley rat at 1 mg/kg, po administered as single dose by LC-MS/MS analysis; assay type: ADME, organism-based; settings: in vivo
[23] = Half life in Sprague-Dawley rat at 0.3 mg/kg, iv administered as single dose by LC-MS/MS analysis; assay type: ADME, organism-based; settings: in vivo
[24] = Clearance in cynomolgus monkey at 0.3 mg/kg, iv administered as single dose by LC-MS/MS analysis; assay type: ADME, organism-based, Macaca fascicularis; settings: in vivo
[25] = Cmax in SCID mouse at 1 mg/kg, po administered as single dose by LC-MS/MS analysis; assay type: ADME, organism-based; set-up: dose 1 mg/kg, route oral; settings: in vivo
MDA-MB-231 [26] = assay: as §2, with “30” for “100”, “and measured on” for “and”; assay type: functional; procedure, shortened: as §1
[27] = Cmax in Beagle dog at 1 mg/kg, po administered as single dose by LC-MS/MS analysis; assay type: ADME, organism-based, Canis lupus familiaris; set-up: dose 1 mg/kg, route oral; settings: in vivo
[28] = Protein binding in rat plasma measured after 4 hrs by LC-MS/MS analysis; assay type: ADME, cell-free; settings: read-out: PPB (converted)
[29] = Cmax in Sprague-Dawley rat at 1 mg/kg, po administered as single dose by LC-MS/MS analysis; assay type: ADME, organism-based; set-up: dose 1 mg/kg, route oral; settings: in vivo
[30] = Half life in cynomolgus monkey at 0.3 mg/kg, iv administered as single dose by LC-MS/MS analysis; assay type: ADME, organism-based, Macaca fascicularis; settings: in vivo
[31] = Drug metabolism in rat hepatocytes assessed as compound isomerization by measuring conversion ratio at 1 uM incubated for 2 hrs by LC-MS/MS analysis; assay type: ADME, cell-based, Hepatocyte; settings: read-out: Drug metabolism
Procedure, shortened: (§3)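 Hepatocytes from human, rat, dog and monkey were incubated with the trans isomer. The conversion ratio is the cis isomer concentration over the sum of cis and trans, 2 h after the start of incubation.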

[32] = Drug metabolism in human hepatocytes assessed as compound isomerization by measuring conversion ratio at 1 uM incubated for 2 hrs by LC-MS/MS analysis; assay type: ADME, cell-based, Hepatocyte; settings: read-out: Drug metabolism; procedure, shortened: as §3
[33] = Drug metabolism in monkey hepatocytes assessed as compound isomerization by measuring conversion ratio at 1 uM incubated for 2 hrs by LC-MS/MS analysis; assay type: ADME, cell-based, Macaca mulatta, Hepatocyte; settings: rhesus monkey, read-out: Drug metabolism; procedure, shortened: as §3
[34] = Drug metabolism in dog hepatocytes assessed as compound isomerization by measuring conversion ratio at 1 uM incubated for 2 hrs by LC-MS/MS analysis; assay type: ADME, cell-based, Canis lupus familiaris, Hepatocyte; settings: read-out: Drug metabolism; procedure, shortened: as §3
Autotaxin [35] = biological target: T1, Autotaxin; assay: Selectivity index, ratio of IC50 for LysoPLD activity of ATX in human plasma to IC50 for recombinant human ATX assessed as reduction in choline release using LPC(16:0) as substrate incubated for 15 hrs
Procedure, shortened: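 Ratio of two IC50 values. One comes from LysoPLD activity in human plasma. The other comes from purified recombinant human ATX. Both assays use 16:0 LPC as substrate.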

Structure (SMILES): O=C(C[C@H]1CC[C@H](C(=O)O)CC1)N1CCc2c(n(Cc3cccc(F)c3)c3ncccc23)C1
- logD at 1 h [1]: 1.07
- IC50 (Autotaxin [2]): 17 nM
- fraction unbound at 4 h [3]: 0.007

Structure (SMILES): O=C(CC12CCC(C(=O)O)(CC1)C2)N1CCc2c(n(Cc3ccc(F)cc3)c3ncccc23)C1
- half-life [4]: 8.9 h
- Vd [5]: 1.86 L/kg
- clearance [6]: 4.7 mL/min/kg
- Vd [7]: 1.47 L/kg
- inhibition in vivo at 100 mg/kg (MDA-MB-231 [8]): 14.7%
- IC50 (Autotaxin [9]): 5.5 nM
- bioavailability [10]: 30.8%
- TGI (MDA-MB-231 [11]): 95.5%
- Vd [12]: 2.27 L/kg
- inhibition (Autotaxin [13]): 99.3%
- AUC [14]: 842 ng·h/mL
- bioavailability [15]: 51.6%
- bioavailability [16]: 71.1%
- clearance [17]: 8.2 mL/min/kg
- half-life [18]: 5.4 h
- half-life [19]: 5.9 h
- inhibition (Autotaxin [20]): 97.1%
- Cmax [21]: 63 ng/mL
- half-life [22]: 2.5 h
- half-life [23]: 3.4 h
- clearance [24]: 5.8 mL/min/kg
- IC50 (Autotaxin [2]): 10 nM
- Cmax [25]: 124 ng/mL
- TGI (MDA-MB-231 [26]): 91.2%
- fraction unbound at 4 h [3]: 0.01
- Cmax [27]: 1670 ng/mL
- fraction unbound at 4 h [28]: 0.049
- Cmax [29]: 261 ng/mL
- half-life [30]: 7.9 h

Structure (SMILES): O=C(CC12CCC(C(=O)O)(CC1)CC2)N1CCc2c(n(Cc3ccc(F)cc3)c3ncccc23)C1
- IC50 (Autotaxin [9]): 6.1 nM
- AUC [14]: 420 ng·h/mL
- IC50 (Autotaxin [2]): 12 nM
- fraction unbound at 4 h [3]: 0.014
- fraction unbound at 4 h [28]: 0.054

Structure (SMILES): O=C(C[C@H]1CC[C@H](C(=O)O)CC1)N1CCc2c(n(Cc3ccc(F)cc3F)c3ncccc23)C1
- metabolised at 2 h, 1 µM [31]: 14.4%
- logD at 1 h [1]: 1.15
- IC50 (Autotaxin [9]): 7.3 nM
- metabolised at 2 h, 1 µM [32]: 29.8%
- metabolised at 2 h, 1 µM [33]: 21.4%
- metabolised at 2 h, 1 µM [34]: 9%
- fraction unbound at 4 h [3]: 0.016
- fraction unbound at 4 h [28]: 0.021

Structure (SMILES): O=C(O)CCCC(=O)N1CCc2c(n(Cc3ccccc3)c3ncccc23)C1
- IC50 (Autotaxin [2]): 830 nM

Structure (SMILES): CC(C)(CCCC(=O)N1CCc2c(n(Cc3cccc(F)c3)c3ncccc23)C1)C(=O)O
- IC50 (Autotaxin [9]): 260 nM
- Ratio IC50 (Autotaxin [35]): 15
- IC50 (Autotaxin [2]): 17 nM

Structure (SMILES): O=C(CC12CCC(C(=O)O)(CC1)C2)N1CCc2c(n(Cc3ccc(F)cc3F)c3ncccc23)C1
- IC50 (Autotaxin [9]): 7.9 nM
- AUC [14]: 500 ng·h/mL
- IC50 (Autotaxin [2]): 11 nM
- fraction unbound at 4 h [3]: 0.008
- fraction unbound at 4 h [28]: 0.061

Structure (SMILES): O=C(C[C@H]1CC[C@@H](C(=O)O)CC1)N1CCc2c(n(Cc3cccc(F)c3)c3ncccc23)C1
- logD at 1 h [1]: 1.45
- IC50 (Autotaxin [2]): 29 nM
- fraction unbound at 4 h [3]: 0.004

Structure (SMILES): O=C(O)c1cccc(CC(=O)N2CCc3c(n(Cc4cccc(F)c4)c4ncccc34)C2)c1
- IC50 (Autotaxin [2]): 100 nM
- fraction unbound at 4 h [3]: 0.011

Structure (SMILES): C[C@]1(C(=O)O)CC[C@H](CC(=O)N2CCc3c(n(Cc4ccc(F)cc4F)c4ncccc34)C2)CC1
- IC50 (Autotaxin [9]): 25 nM
- AUC [14]: 677 ng·h/mL
- IC50 (Autotaxin [2]): 22 nM
- fraction unbound at 4 h [3]: 0.009
- fraction unbound at 4 h [28]: 0.039

From ChEMBL document CHEMBL4616716, “ONO-8430506: A Novel Autotaxin Inhibitor That Enhances the Antitumor Effect of Paclitaxel in a Breast Cancer Model” (ACS Med Chem Lett, 2020)
